Only some compounds are listed: those with a hit (about 0.99% of all), similar ones and a draw of the others.
NOD2-RIPK2 inh: NOD2-RIPK2 protein interaction inhibition | inhibition, % at 4.98 µM | AID 624267 | CHO BLA complementation NOD2-RIPK2, CCF4 ratio | 360,000 compounds, 0.38% hits; in the data active means inhibition above about 21%
SKN-1 block: blocks SKN-1 activity in C. elegans; AID 624304; 360,000 compounds, 0.49% hits; inhibition, % at 21.8 µM; C. elegans VP596 Pgst-4::GFP/RFP ratio, acrylamide-induced, 24 h;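 active means interference check ratio from 0.5 to 1.5 plus GFP to RFP signal ratio inhibition reaching or exceeding a fixed threshold, cut at about 30% in these data, passing the limit was not always enough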
MT1-MMP act inh: inhibitors of human MT1-MMP activation. P50281. HT1080 RFP-PRO-GFP cells, GFP/RFP ratio fluorescence, overnight; percent of plate control window, DMSO zero. GFP/RFP ratio change, % at 20 µM. 360,000 compounds, 0.061% hits. AID 651647;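 active means GFP/RFP ratio change of at least 30% with cell ATP level not reduced by more than half and red fluorescence within 50% of control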
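Material – HT1080 RFP-PRO-GFP cells · Control set – DMSO wells and RFP-L50D-GFP cells · Incubation – overnight cell settling, then overnight compound exposure, 37 °C, 5% CO2 · Compound dosing – single-point 20 µM compound, 1% DMSO · Read-out – GFP/RFP fluorescence ratio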
TLR4-MyD88 BLA: TLR4-MyD88 interaction inhibition in cells; O00206+Q99836; HeLa CL3-4 TLR4/MyD88 BLA complementation, FRET ratio; inhibition, % at 8.4 µM; 200,000 compounds, 0.18% hits; AID 861; in the data active means inhibition above about 25%
TLR9-MyD88 block: blocks human TLR9 binding to MyD88 | inhibition, % at 4.98 µM | CHO BLA complementation TLR9-MyD88, CCF4 FRET ratio | 340,000 compounds, 0.21% hits | AID 504734;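 active means inhibition above the mean over all tested compounds plus 3 SD, cut at about 21% in these data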
NOD2-RIPK2 conf: confirmation of human NOD2-RIPK2 interaction inhibitors; shares compounds with NOD2-RIPK2 inh; CHO cells, NOD2-RIPK2 BLA complementation, CCF4 FRET; inhibition, % at 4.98 µM; 1,200 compounds, 70% hits;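 active means mean inhibition across replicates above a set limit taken from the earlier primary screen, cut at about 21% in these data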
BLA counter: counter-screen for NOD2-RIPK2 interaction inhibitors: BLA reporter | shares compounds with NOD2-RIPK2 inh | CHO BLA reporter, CCF4 FRET ratio, counterscreen | inhibition, % at 4.98 µM | 1,200 compounds, 57% hits | AID 624371;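 active means mean inhibition above the low-control mean inhibition plus three low-control SD, cut at about 11% in these data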
A number is an active result; – = inactive; · = no result shown.

SMILES	NOD2-RIPK2 inh	SKN-1 block	MT1-MMP act inh	TLR4-MyD88 BLA	TLR9-MyD88 block	NOD2-RIPK2 conf	BLA counter
Cc1ccc2nc(N3CCN(C=O)CC3)nc(-c3ccccc3)c2c1	26	–	–	–	–	29	38
O=c1c2ccccc2sn1-c1ccccc1F	–	–	–	·	–	·	·
O=[N+]([O-])c1cc(S(=O)(=O)N2CCCCCC2)ccc1F	30	–	–	–	–	54	–
O=c1c(-c2cc3ccccc3[nH]2)nc2ccccc2n1C(CCc1ccccc1)c1nc2ccccc2[nH]1 (stereo not drawn)	38	–	–	·	·	36	62
O=C(CCNc1ccc(F)cc1)c1cccc([N+](=O)[O-])c1	–	–	–	–	–	·	·
Cc1cc(N(CC(=O)NC(C)C)S(C)(=O)=O)ccc1Br	24	–	–	–	–	–	–
COC(=O)c1cccc(Cn2c(Cl)c(/C=N/Nc3ccccc3C)sc2=O)c1	38.5	–	–	–	–	–	–
Cc1cc(NS(=O)(=O)c2ccc(NC(=O)c3cc(-c4ccccc4Cl)nc4ccccc34)cc2)no1	–	–	–	–	–	·	·
C#CCCc1cocc1/C=[N+](\[O-])c1ccc(C(=O)OCC)cc1	–	–	–	·	–	·	·
O=C(NCc1ccccc1)C(c1ccc(C(F)(F)F)cc1)n1c(=O)c(-c2cc3ccccc3[nH]2)nc2ccccc21 (stereo not drawn)	49	–	–	·	·	47	69
CC(C)CNC(=O)C1(C)CCCN1C(=O)c1ccncc1 (stereo not drawn)	–	–	–	·	·	·	·
N#CC(C#N)=C1C=CC=CN1/C(=C\c1ccco1)C(=O)c1ccc(-c2ccccc2)cc1	22	–	–	–	–	78	16
CCOC(=O)Cc1c(Cl)c2ccccc2[nH]c1=O	–	–	–	–	–	·	·
O=[N+]([O-])c1ccc(N2CCOCC2)cc1O	–	–	–	·	–	·	·
COc1ccc(CCNC(=O)c2coc3ccccc3c2=O)cc1OC	–	–	–	·	–	·	·
Cc1ccc(C)c(Cn2c3ccccc3c3cnn(CC(=O)NCCCN4CCCCC4)c(=O)c32)c1	21	–	–	·	–	–	–
Cc1cc(C)c(NC(=O)C2CCN(c3cnccn3)CC2)c(C)c1	28.1	–	–	–	–	–	–
Cc1cccc(OCC(O)Cn2c(N3CCCCC3)nc3c2c(=O)n(C)c(=O)n3C)c1 (stereo not drawn)	–	–	–	·	–	·	·
O=C1c2cccc3c([N+](=O)[O-])ccc(c23)C(=O)N1O	21	–	–	·	–	–	12
CC(C)N1CCC2(CC1)N=C(c1ccc3c(c1)OCO3)CC(c1cc(Cl)ccc1O)N2 (stereo not drawn)	20.9	–	–	–	–	–	–
CS(=O)(=O)N(CC(=O)Nc1ccc2c(c1)OCO2)c1ccc2c(c1)OCO2	–	–	–	–	–	·	·
Cc1c(Cl)cccc1NC(=S)NCc1ccc(Cl)cc1	21.7	–	–	–	–	–	–
CCOC(=O)C1=CCC(c2ccccc2)N(S(=O)(=O)c2ccccc2C)C1 (stereo not drawn)	–	–	–	·	·	·	·
COc1ccc(CC2C(=O)NC(C)C(=O)N(C)C3Cc4ccc(cc4)Oc4cc(ccc4O)CC(C(=O)NC(C)C(=O)NC(C)C(=O)N2C)N(C)C3=O)cc1 (stereo not drawn)	22	–	–	·	–	26	–
CNC[C@@H](CC1CCCCC1)NC[C@H](CC(C)C)NCCc1cccc(C(F)(F)F)c1	21.4	–	–	·	–	27.6	–
O=C(O)c1cccc2c1C(=O)N(CC1CCCO1)C2 (stereo not drawn)	–	–	–	–	–	·	·
CCN(CC(=O)NCc1ccc(Cl)cc1)C(=O)CCc1ccccc1	–	–	–	·	–	·	·
CCOC(=O)c1ccc(Nc2ccc(C(C)=O)cc2)cc1	–	–	–	·	·	·	·
CCOC(=O)C1=C(c2ccccc2)N=c2s/c(=C\c3ccc(O)cc3)c(=O)n2C1c1cccs1 (stereo not drawn)	25	–	–	–	–	31	42

Screens as filed in PubChem.
